Test results as given in paper PMC7711931 (ACS Omega, 2020).

Experiments:
[1] = system: NQO2; conditions: read-out: IC50, NQO2 inhibition; cited from earlier work
[2] = biological target: T1, TR4 (Homo sapiens, UniProt P49116); assay: Dual-luciferase reporter assay of TR4 transactivation; type: cell-based; conditions: for Effect on TR4 transactivation: 10 μM, 24 h, 293T cells, DMSO negative control (Figure 3A); for Effect on TR4 transactivation in the presence of ATRA: drug 10 μM, ATRA 20 μM (Figure 3E); for Luciferase activity (TR4 transactivation), validation of the reporter system: 293T cells cotransfected with pGLO-TR4RE-Dluc and TR4 (Figure 2B)
T1 sequence (P49116 1-596): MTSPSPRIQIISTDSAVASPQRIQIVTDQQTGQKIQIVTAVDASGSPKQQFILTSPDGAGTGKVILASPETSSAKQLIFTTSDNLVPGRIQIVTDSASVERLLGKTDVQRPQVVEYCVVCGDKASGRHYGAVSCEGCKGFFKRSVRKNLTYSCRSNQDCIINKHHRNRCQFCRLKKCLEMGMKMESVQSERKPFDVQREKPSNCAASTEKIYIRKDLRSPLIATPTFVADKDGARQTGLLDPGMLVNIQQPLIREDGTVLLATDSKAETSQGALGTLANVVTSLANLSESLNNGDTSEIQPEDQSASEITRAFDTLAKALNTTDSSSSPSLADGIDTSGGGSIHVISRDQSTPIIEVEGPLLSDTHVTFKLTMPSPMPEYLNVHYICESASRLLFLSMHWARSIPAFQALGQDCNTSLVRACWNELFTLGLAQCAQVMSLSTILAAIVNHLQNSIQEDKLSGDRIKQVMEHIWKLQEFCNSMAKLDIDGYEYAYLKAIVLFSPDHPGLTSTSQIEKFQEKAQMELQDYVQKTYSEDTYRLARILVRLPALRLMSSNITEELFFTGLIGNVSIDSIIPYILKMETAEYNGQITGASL
Summary of the method: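 TR4RE-TK-firefly luciferase cassette from pGL3-(DR)3-TK subcloned into pmirGLO, giving a dual-luciferase reporter. Cells were cotransfected with reporter and TR4 expression plasmid for 24 h, then exposed to test compound for another 24 h: 10 μM for screening or a dose range for curves, with DMSO as negative control. Some arms included ATRA 20 μM. Luciferase was read with a dual-luciferase kit. Means of three independent experiments.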

[3] = biological target: T2, TR4-LBD (Homo sapiens, UniProt P49116); assay: Circular dichroism spectra of TR4-LBD with or without drug; conditions: TR4-LBD 0.2 mg/mL, drug 20 μM, 5 mM phosphate buffer pH 7.4
T2 sequence (P49116 341-583 limits assumed): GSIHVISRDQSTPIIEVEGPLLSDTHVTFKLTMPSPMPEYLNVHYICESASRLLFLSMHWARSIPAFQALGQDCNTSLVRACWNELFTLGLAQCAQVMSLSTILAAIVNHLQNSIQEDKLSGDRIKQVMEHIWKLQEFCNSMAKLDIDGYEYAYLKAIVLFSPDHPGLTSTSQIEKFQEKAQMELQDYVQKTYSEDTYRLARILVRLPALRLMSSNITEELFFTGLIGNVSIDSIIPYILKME
Summary of the method: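 TR4 ligand-binding domain was expressed in E. coli BL21(DE3) with an N-terminal His6-SUMO tag, purified on His-tag resin, cleaved with SUMO protease, and collected in the flow-through of a second His-tag step. It was desalted into 5 mM phosphate buffer and quantified by BCA. Spectra of protein with or without test compound were recorded in a 0.5 cm path-length cell.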

[4] = biological target: T2, TR4-LBD; assay: SPRi assay: binding of TR4-LBD to the immobilized FDA-approved drug library

Compound | IC50 [1] | EC50 [2] | Effect on TR4 transactivation [2] | Effect on TR4 transactivation in the presence of ATRA [2] | CD characteristic peak for the β-sheet at 216 nm [3] | Kd [4] | Luciferase activity (TR4 transactivation), validation of the reporter system [2] | Efficiency relative to ATRA (EC50 ratio) ([2]; genistein EC50 2.42 μM vs ATRA 23.8 μM) | CD characteristic peak for α-helix at 208 nm [3]
Cc1cn(-c2cc(NC(=O)c3ccc(C)c(Nc4nccc(-c5cccnc5)n4)c3)cc(C(F)(F)F)c2)cn1 [Nilotinib (AMN-107)] | 1.8 µM | 1.05 µM | most potent inhibitor | almost blocked the activation of TR4 by ATRA | significantly reduced | – | – | – | –
C=C(c1ccc(C(=O)O)cc1)c1cc2c(cc1C)C(C)(C)CCC2(C)C [bexarotene] | – | 37.5 µM | – | – | – | 0.0848 µM | suppressed | – | –
O=c1c(-c2ccc(O)cc2)coc2cc(O)cc(O)c12 [Genistein] | – | 2.42 µM | most potent activator | equivalent to that of genistein single treatment | – | – | – | approximately 10 times | significantly increased
CC1=C(/C=C/C(C)=C/C=C/C(C)=C/C(=O)O)C(C)(C)CCC1 [ATRA, all-trans-retinoic acid] | – | – | – | – | – | 100 µM | elevated | – | –
